AHR activator: human AHR activation; AID 2796; P35869; AHR-responsive luciferase reporter cells, luminescence; 320,000 compounds, 2.5% hits; activation, % at 5 µM; in the data active means activation above about 47%;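 further: 0% = vehicle wells and 100% = reference agonist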
Efflux pump mplx: antifungal efflux pump inhibition, Nile Red retention; 330,000 compounds, 0.44% hits; inhibition, % at 10 µM; AID 485275; S. cerevisiae Candida pump triplex;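 active means plate passing quality check with inhibition over a set limit, or well fluorescence over plate mean plus 4 SD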;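 further: Nile Red retained in pooled yeast measured as flow cytometry median fluorescence; 0% = buffer negative control and 100% = Enniatin B positive control; higher means more Nile Red kept so more efflux inhibition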
TbMetRS inhib: Trypanosoma brucei MetRS inhibition; 360,000 compounds, 0.4% hits; inhibition, % at 11.9 µM; purified T. brucei MetRS, ATP depletion, Kinase-Glo luminescence;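 active means inhibition above a per-plate cutoff of the control wells' mean inhibition plus 3 SD, cut at about 5.5% in these data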;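 further: 0% = DMSO wells median and 100% = median of wells with control inhibitor compound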
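Material: T. brucei methionyl-tRNA synthetase, purified; reagent: substrates ATP, L-methionine and bulk Escherichia coli tRNA; dosing: 11.9 µM single point; timing: 15 min plus 2 h at 25 °C; detection: luminescence of leftover ATP; evaluation: % inhibition; control set: DMSO-only wells as low control; replicates: singlicate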
TAG inh: triacylglycerol accumulation inhibition; H9c2 cells, Nile Red lipid (TAG) fluorescence; cells loaded with 200 µM oleic acid; inhibition, % at 12.5 µM; 230,000 compounds, 0.66% hits;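 active means pattern-corrected inhibition of lipid staining of at least 50% with the nuclear-stain viability signal not falling by more than 50%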;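 further: 0% = DMSO wells and 100% = triacsin C control wells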
SMARCA2 act: SMARCA2 function activation, primary screen; MG213 cells, MMTV-luciferase reporter, dexamethasone, overnight; activation, % at 9.1 µM; 370,000 compounds, 1% hits; in the data active means activation above about 7.8%;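 further: 0% = vehicle wells and 100% = reference activator wells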
* hit, by the source's call; / = no result given. Sampled rows, rich in hits. Any-hit rate of the full collection: about 4.1%.

SMILES	AHR activator	Efflux pump mplx	TbMetRS inhib	TAG inh	SMARCA2 act
COc1ccc(-c2cn3c(C)c(C(=O)NC(C)(C)C)sc3n2)cc1	55*	0	-1	6	3
O=S1(=O)c2ccc(N3CC[C@H](O)C3)cc2O[C@@H]2CCN1C2	/	/	/	/	-1
Fc1ccc(-c2nc3n(n2)Cc2ccccc2-3)cc1	61*	0	-2	/	7
c1cc2cc(-c3c(-c4ccc5c(c4)OCO5)noc3-c3ccsc3)ccc2[nH]1	49*	0	0	5	4
COc1ccccc1C1Nc2cccc3cccc(c23)N1	60*	0	-1	/	0
O=C(N/N=C/C=C/c1ccccc1[N+](=O)[O-])c1cccnc1	72*	1	-1	12	-1
CCOc1ccc(-n2c(COc3ccc(C)cc3)nnc2SCC(=O)c2ccc3ccccc3c2)cc1	/	/	/	/	1
Cc1ccc(Sc2ccc(NC(=O)CCl)cc2)cc1C	7	0	2	63*	-6
O=C(CCC(NC(=O)OCc1ccccc1)C(=O)OCc1ccccc1)NCC(=O)OCc1ccccc1 (stereo unspecified)	0	0	0	/	-3
CCCOC(=O)Nc1nc2ccccc2o1	31	0	-1	-11	3
CC(C)N=c1cc2n(-c3ccc(Cl)cc3)c3ccccc3nc-2cc1Nc1ccc(Cl)cc1	-2	0	-1	137*	-3
CN1CCN(CC(=O)Nc2nnc(-c3cccs3)s2)CC1	111*	0	-1	/	-4
COc1ccc(OC)c2c1sc(=NC(=O)C1CC1)n2C	24	0	-1	2	-5
N#Cc1c(-c2ccc(F)cc2)cc(-c2cccnc2)nc1N	55*	0	0	/	1
Cc1ccc(-c2nc3cccnc3s2)cc1NS(=O)(=O)c1cccs1	59*	0	-1	-6	-1
C/C(O)=C(\C#N)c1nc2ccccc2[nH]1	9	0	0	/	-1
CCOC(=O)c1c(C)[nH]c(C)c1C(=O)CSc1ncccn1	78*	0	-1	/	/
O=C(Nc1ccc2c(c1)OCO2)N1CCN(c2ccc(F)cc2)CC1	58*	0	0	/	5
CC(C)C(=O)Nc1cccc(NC(=S)NC(=O)c2cccs2)c1	48*	0	0	10	3
COc1ccc(-c2cc(C(=O)Nc3cccnc3)c3ccccc3n2)cc1OC	67*	0	0	32	-2
COc1ccc(NC(=O)c2sc(SCc3ccccc3)nc2N)cc1	48*	0	0	-17	-2
CC(C)c1[nH]nc2c1C(c1ccccc1)NC2=O (stereo unspecified)	/	/	/	/	-1
CCOC(=O)N(C)[C@H]1C[C@H]2c3[nH]c4c(-c5ccc6c(c5)OCO6)cccc4c3CCN2C(=O)[C@H]1[C@H](C)O	/	/	/	/	-3
O=C(N/N=C/c1c(Cl)cccc1Cl)c1ccccc1F	60*	0	0	/	3
COC(=O)[C@]12C[C@H](CC(=O)N3CCC(c4ccccc4)CC3)C(=O)N(Cc3cccc4ccccc34)C1=C[C@H](C1CCCC1)O[C@@H]2C	/	/	/	/	-4
SMILES	AHR activator	Efflux pump mplx	TbMetRS inhib	TAG inh	SMARCA2 act
CC(=O)Nc1ccc(SC[C@H](Cc2ccccc2)N2CCN(CC(C)C)CCC2=O)cc1	4	/	0	3	1
CCOC(=O)N1CCN(C(=O)C[C@H]2C[C@@]3(C(=O)OC)C(=C[C@H](C(C)C)O[C@@H]3C3CC3)N(Cc3ccc4c(c3)OCO4)C2=O)CC1	/	/	/	/	-3
CCOc1ccc(-n2c(SCc3ccc(C#N)cc3)nnc2-c2ccco2)cc1	/	/	/	/	-8
Nc1nc(SCC(=O)N2CCCc3ccccc32)n[nH]1	0	0	0	3	3
Cn1c(N=Nc2ccc(N3CCOCC3)cc2)[n+](C)c2ccccc21	/	/	0	51*	-1
Cc1ccc(NCC(=O)Nc2ccc(Br)cc2)cc1C	13	0	0	24	-2
COc1cc2c(cc1OC)-c1c(OC)c(OC)cc3ccnc(c13)C2=O	48*	0	0	44	5
COc1ccccc1-c1sc2cc3c(cc2c1C#Cc1cncn1C)OCO3	65*	0	-1	-34	0
C#CCn1cc(/C=N/Nc2nc3ccccc3[nH]2)c2ccccc21	127*	0	9.0*	/	-11
CCSc1nncn1/N=C/c1ccc(OC)c(OC)c1	48*	0	0	8	3
O=C(CCc1ccccc1)N[C@H]1[C@H](OC(=O)c2cccnc2)CCC[C@@]12C(=O)N(Cc1ccccc1)c1ccccc12	/	/	/	/	-4
CN(Cc1ccco1)S(=O)(=O)c1ccc2c(c1)CCN2C(=O)CC(C)(C)C	/	/	/	/	-1
